What follows are molecules tested against T1, OR2M7 (Homo sapiens) (UniProt Q8NG81). Details: stereoisomer not certain.
T1 sequence (whole entry): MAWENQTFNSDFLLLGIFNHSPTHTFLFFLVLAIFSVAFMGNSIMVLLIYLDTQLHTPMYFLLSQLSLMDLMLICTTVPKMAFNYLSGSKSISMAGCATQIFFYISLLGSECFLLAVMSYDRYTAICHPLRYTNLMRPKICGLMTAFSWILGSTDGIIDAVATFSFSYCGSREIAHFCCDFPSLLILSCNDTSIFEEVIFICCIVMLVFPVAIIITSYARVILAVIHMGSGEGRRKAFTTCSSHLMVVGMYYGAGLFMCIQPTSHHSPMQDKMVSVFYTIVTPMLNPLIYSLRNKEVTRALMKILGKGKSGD
Procedure, shortened: (§1)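 Whether a receptor–molecule pair is responsive (active) rests on the original authors' judgment that its measured signal was statistically different from baseline. Pairs without that judgment are non-responsive (inactive). Sources used varied assay methods, commonly transient luciferase assays in mammalian cell lines.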
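Note: active if original authors judged signal statistically different from baseline.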

Compound | odorant receptor agonist call
CC(=O)OCc1ccccc1 | inactive
CCCCCC(S)C(C)CO (stereo not drawn) | inactive
CC1=C(O)C(=O)OC1C (stereo not drawn) | inactive
CCCCC(S)C(C)CO (stereo not drawn) | inactive

These molecules were tested against T2, OR2S2 (Homo sapiens) (UniProt Q9NQN1). Details: stereoisomer not certain.
T2 sequence (whole entry): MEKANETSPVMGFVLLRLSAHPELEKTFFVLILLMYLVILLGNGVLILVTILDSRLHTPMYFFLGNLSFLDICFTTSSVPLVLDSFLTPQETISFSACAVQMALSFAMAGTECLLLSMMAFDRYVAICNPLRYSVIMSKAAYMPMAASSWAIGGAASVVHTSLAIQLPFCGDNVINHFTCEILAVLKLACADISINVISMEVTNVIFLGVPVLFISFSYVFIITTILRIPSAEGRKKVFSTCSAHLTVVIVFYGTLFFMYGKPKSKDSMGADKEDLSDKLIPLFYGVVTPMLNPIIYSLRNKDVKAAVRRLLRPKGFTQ
Procedure, shortened: as §1

Compound | odorant receptor agonist call
CCCCCC(S)C(C)CO (stereo not drawn) | inactive
CC1=C(O)C(=O)OC1C (stereo not drawn) | inactive
CCCCC(S)C(C)CO (stereo not drawn) | inactive

These molecules were tested against T3, OR2T1 (Homo sapiens) (UniProt O43869). Details: stereoisomer not certain.
T3 sequence (whole entry): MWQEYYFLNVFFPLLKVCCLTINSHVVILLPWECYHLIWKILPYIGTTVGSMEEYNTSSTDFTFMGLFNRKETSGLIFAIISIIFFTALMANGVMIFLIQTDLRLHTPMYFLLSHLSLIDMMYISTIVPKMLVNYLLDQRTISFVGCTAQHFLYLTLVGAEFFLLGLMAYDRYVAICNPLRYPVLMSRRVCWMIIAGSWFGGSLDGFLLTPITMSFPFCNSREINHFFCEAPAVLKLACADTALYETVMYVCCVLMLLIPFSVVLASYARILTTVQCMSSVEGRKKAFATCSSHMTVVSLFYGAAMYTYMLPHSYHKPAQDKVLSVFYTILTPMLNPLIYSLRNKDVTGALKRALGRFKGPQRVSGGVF
Procedure, shortened: as §1

Compound | odorant receptor agonist call
CCCCCC(S)C(C)CO (stereo not drawn) | inactive
CC1=C(O)C(=O)OC1C (stereo not drawn) | inactive
CCCCC(S)C(C)CO (stereo not drawn) | inactive

What follows are molecules tested against T4, OR2T10 (Homo sapiens) (UniProt Q8NGZ9). Details: stereoisomer not certain.
T4 sequence (whole entry): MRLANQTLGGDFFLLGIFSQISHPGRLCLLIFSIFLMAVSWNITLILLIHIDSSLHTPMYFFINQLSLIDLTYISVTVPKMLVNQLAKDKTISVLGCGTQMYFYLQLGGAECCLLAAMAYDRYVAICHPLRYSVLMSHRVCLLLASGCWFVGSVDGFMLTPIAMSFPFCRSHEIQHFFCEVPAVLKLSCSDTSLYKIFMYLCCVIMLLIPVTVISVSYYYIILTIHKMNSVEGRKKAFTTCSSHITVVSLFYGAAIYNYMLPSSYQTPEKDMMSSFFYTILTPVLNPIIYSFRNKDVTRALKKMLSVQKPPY
Procedure, shortened: as §1

Compound | odorant receptor agonist call
CCCCC1CCC(=O)O1 (stereo not drawn) | inactive
CC(=O)OCc1ccccc1 | inactive
CCC(=O)C=CC1C(C)=CCCC1(C)C (stereo not drawn) | inactive
CCOC(=O)CC1(C)OCCO1 | inactive
CCCCCC(S)C(C)CO (stereo not drawn) | inactive
CC1=C(O)C(=O)OC1C (stereo not drawn) | inactive
CCCCCCCCC(OC(C)=O)OC(C)=O | inactive
COc1ccc(C)cc1 | inactive
CC(C)=CCCC(C)CC=O (stereo not drawn) | inactive
CCC=C(C)C(O)CCCCC (stereo not drawn) | inactive
CC(CC=O)c1ccc(C(C)(C)C)cc1 (stereo not drawn) | inactive
OCc1ccccc1 | inactive
CC(=O)C=CC1=C(C)CCCC1(C)C | inactive
C=CCOC(=O)COCCC(C)C | inactive
CCCC(C)C(=O)OCC (stereo not drawn) | inactive
C=CC(C)(CCC=C(C)C)OC(C)=O (stereo not drawn) | inactive
CCCCC(S)C(C)CO (stereo not drawn) | inactive
CCCCCC1COCCC1OC(C)=O (stereo not drawn) | inactive
CC1CC(C)(c2ccccc2)CO1 (stereo not drawn) | inactive
Cc1occc(=O)c1OC(=O)C(C)C | active
CC1=CCC2CC1C2(C)C (stereo not drawn) | inactive
Cc1ccc(C(C)C)cc1O | inactive
C=CC(C)(O)CCC=C(C)CCC=C(C)C (stereo not drawn) | inactive
CCc1ccc(CC(C)(C)C=O)cc1 | inactive
CC(C)CCCC(C)(C)O | inactive
CCCCCC1C(=O)CCC1CC(=O)OC (stereo not drawn) | inactive
CC(C)(C)C1CCCCC1OCCCCO (stereo not drawn) | inactive
COC1CC2CC1C1CC(C=O)CC21 (stereo not drawn) | inactive

From the M2OR odorant receptor database
